Measurements as given in publication PMC6028879 (Clinical Pharmacokinetics, 2018).

Key:
Drug-drug interaction = format: in vivo, human; conditions: ITZ 200 mg oral solution once daily; during the blood sampling period for VPR
Outline: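 This was a fixed-sequence, open-label study. In period 1, the test compound was given as a single oral 4 mg tablet, fasted, with water. After a washout of ≥ 4 weeks, itraconazole 200 mg oral solution was given once daily for 14 days. On day 4 the test compound was dosed 1 h after itraconazole. Plasma was sampled to 11 or 13 days and measured by validated LC–MS/MS. Non-compartmental analysis was used. Log-transformed AUC0–11d and Cmax were analysed by ANOVA with treatment and subject effects, giving ratio estimates, 90% CI and 95% PI.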

[1] = ulipristal acetate with ketoconazole; cited from earlier work

| geometric mean ITZ trough concentrations (Drug-drug interaction) | SMILES | increase in exposure with ketoconazole [1] [fold] |
| --- | --- | --- |
| above 530 µg/L | CCC(C)n1ncn(-c2ccc(N3CCN(c4ccc(OCC5COC(Cn6cncn6)(c6ccc(Cl)cc6Cl)O5)cc4)CC3)cc2)c1=O (centres unmarked) [ITZ, Itraconazole] | – |
| – | CC(=O)O[C@]1(C(C)=O)CC[C@H]2[C@@H]3CCC4=CC(=O)CCC4=C3[C@@H](c3ccc(N(C)C)cc3)C[C@@]21C [ulipristal acetate] | 5.8 |
